Measured values reported in publication PMC4094269 (Journal of Medicinal Chemistry, 2014).
Entries after “also recorded” stand apart in the source; their conditions may differ.

Experiments:
PARP-1 = PARP-1 (Homo sapiens, UniProt P09874); test: PARP-1 inhibition assay; type: biochemical
[1] = system: PARP-1-deficient DT40 cells; test: DT40 cell viability; type: cell-based, Chicken; details: 72 h, veliparib up to 10 μM
[2] = system: BRCA2-deficient DT40 cells; test: DT40 cell viability; type: cell-based, Chicken; details: 72 h
Water solubility = type: physicochemical
wild-type DT40 cells = test: DT40 cell viability; type: cell-based, Chicken; details: 72 h, veliparib up to 10 μM
In short: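 Chicken DT40 B-cell lines from an academic lab. 200 cells per well, continuously exposed to a range of drug concentrations for 72 h, in triplicate. Viability read by ATP content: one-step luciferase reagent added, luminescence read after 5 min. Viability is the treated ATP level over untreated ATP level × 100, with untreated set to 100%. SD from n = 3.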

PARP-1, sequence (P09874 whole entry): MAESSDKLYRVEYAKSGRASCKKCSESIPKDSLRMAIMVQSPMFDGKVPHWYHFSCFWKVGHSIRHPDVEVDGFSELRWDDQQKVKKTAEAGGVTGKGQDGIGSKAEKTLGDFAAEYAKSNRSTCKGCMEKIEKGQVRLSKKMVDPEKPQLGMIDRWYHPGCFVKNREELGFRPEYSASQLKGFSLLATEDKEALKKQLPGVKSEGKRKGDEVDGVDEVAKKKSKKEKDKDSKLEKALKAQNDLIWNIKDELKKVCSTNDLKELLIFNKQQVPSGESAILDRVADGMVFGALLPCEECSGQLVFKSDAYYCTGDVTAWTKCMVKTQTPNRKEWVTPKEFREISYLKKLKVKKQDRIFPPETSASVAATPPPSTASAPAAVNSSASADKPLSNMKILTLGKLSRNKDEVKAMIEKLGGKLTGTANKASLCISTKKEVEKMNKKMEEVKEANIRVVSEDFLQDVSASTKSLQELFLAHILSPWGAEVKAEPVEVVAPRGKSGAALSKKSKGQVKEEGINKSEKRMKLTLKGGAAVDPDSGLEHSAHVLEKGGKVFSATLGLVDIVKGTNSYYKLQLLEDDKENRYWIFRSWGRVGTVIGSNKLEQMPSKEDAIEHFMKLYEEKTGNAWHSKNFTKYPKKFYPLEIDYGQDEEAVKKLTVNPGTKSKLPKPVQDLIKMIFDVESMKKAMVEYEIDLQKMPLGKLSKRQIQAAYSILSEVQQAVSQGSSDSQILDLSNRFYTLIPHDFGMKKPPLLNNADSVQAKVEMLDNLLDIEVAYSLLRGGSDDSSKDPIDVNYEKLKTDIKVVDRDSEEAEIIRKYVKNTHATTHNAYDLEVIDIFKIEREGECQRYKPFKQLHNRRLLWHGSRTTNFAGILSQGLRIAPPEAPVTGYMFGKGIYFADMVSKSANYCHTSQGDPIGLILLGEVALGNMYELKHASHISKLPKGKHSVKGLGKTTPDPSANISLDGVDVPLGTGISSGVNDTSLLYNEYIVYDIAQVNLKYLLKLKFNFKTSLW

**Q.** For `CC1Cc2cc(F)cc(C(N)=O)c2O1` (racemic) [rac-13c, 5-Fluoro-2-methyl-2,3-dihydrobenzofuran-7-carboxamide], which fold more potent (PARP-1; rac-13c vs 13a) is on record?
**A.** 4 fold

**Q.** Which “fold increase in inhibition” value (PARP-1; rac-28 vs rac-13a) does the source give for `CC1Cc2c(N)ccc(C(N)=O)c2O1` (racemic) [rac-28, 4-Amino-2-methyl-2,3-dihydrobenzofuran-7-carboxamide] here?
**A.** 2 fold

**Q.** Which “PARP-1 inhibition, result in words” value (PARP-1) does the source give for `Cc1cc2c(c(C(N)=O)c1)OC(C)C2` (stereo not shown) [Compound 13b, 2,5-Dimethyl-2,3-dihydrobenzofuran-7-carboxamide] here?
**A.** inactive

**Q.** For `CC1Cc2cc([N+](=O)[O-])cc(C(N)=O)c2O1` (stereo not shown) [Compound 14, 2-Methyl-5-nitro-2,3-dihydrobenzofuran-7-carboxamide], which “PARP-1 inhibition, result in words” value (PARP-1) is on record?
**A.** inactive

**Q.** Which “PARP-1 inhibition, result in words” value (PARP-1) does the source give for `CC1Cc2cc(N)cc(C(N)=O)c2O1` (stereo not shown) [Compound 15, 5-Amino-2-methyl-2,3-dihydrobenzofuran-7-carboxamide] here?
**A.** inactive

**Q.** With `NC(=O)c1cc(F)cc2c1OCC2` [Compound 20, 5-Fluoro-2,3-dihydrobenzofuran-7-carboxamide] as the compound, how does the fold more potent (PARP-1; 20 vs initial lead 3) read?
**A.** ~5 fold

**Q.** With `COc1ccc(/C=C2\Oc3c(C(N)=O)cccc3C2=O)cc1` [Compound 54, (Z)-2-(4′-Methoxybenzylidene)-3-oxo-2,3-dihydrobenzofuran-7-carboxamide] as the compound, how does the “fold reduced inhibitory activity” value (PARP-1; 54 vs 57) read?
**A.** 4 fold

**Q.** For `NC(=O)c1cccc2c1O/C(=C\c1ccccc1O)C2=O` [Compound 55, (Z)-2-(2′-Hydroxybenzylidene)-3-oxo-2,3-dihydrobenzofuran-7-carboxamide], which “PARP-1 inhibition, result in words” value (PARP-1) is on record?
**A.** Poor inhibition

**Q.** Which “fold improvement in potency” value (PARP-1; 58 vs core 36) does the source give for `NC(=O)c1cccc2c1O/C(=C\c1ccc(O)c(O)c1)C2=O` [Compound 58, (Z)-2-(3′,4′-Dihydroxybenzylidene)-3-oxo-2,3-dihydrobenzofuran-7-carboxamide] here?
**A.** 30 fold

**Q.** With `NC(=O)c1cccc2c1O/C(=C\c1cc(O)cc(O)c1)C2=O` [Compound 60, (Z)-2-(3′,5′-Dihydroxybenzylidene)-3-oxo-2,3-dihydrobenzofuran-7-carboxamide] as the compound, how does the “PARP-1 inhibition, result in words” value (PARP-1) read?
**A.** poor inhibition; also recorded: complete loss of potency

**Q.** For `NC(=O)c1cccc2c1O/C(=C\c1cc(O)ccc1O)C2=O` [Compound 61, (Z)-2-(2′,5′-Dihydroxybenzylidene)-3-oxo-2,3-dihydrobenzofuran-7-carboxamide], which “PARP-1 inhibition, result in words” value (PARP-1) is on record?
**A.** poor inhibition; also recorded: complete loss of potency

**Q.** With `NC(=O)c1cccc2c1O/C(=C\c1ccc(OCCN3CCOCC3)cc1)C2=O` [Compound 65, (Z)-2-[4′-(2-Morpholin-4-ylethoxy)benzylidene]-3-oxo-2,3-dihydrobenzofuran-7-carboxamide] as the compound, how does the fold less potent (PARP-1; 65 vs 64) read?
**A.** 4 fold

**Q.** For `CN1CCN(CCOc2ccc(/C=C3\Oc4c(C(N)=O)cccc4C3=O)cc2)CC1` [Compound 66, (Z)-2-{4′-[2-(4-Methylpiperazin-1-yl)ethoxy]benzylidene}-3-oxo-2,3-dihydrobenzofuran-7-carboxamide], which “cytotoxicity, result in words” value [1] is on record?
**A.** minimally cytotoxic

**Q.** What about the “cytotoxicity, result in words” value [2] of the same compound?
**A.** selective cytotoxicity; also recorded: selectively killed; also recorded: selectively active

**Q.** And the “water solubility, result in words” value (Water solubility)?
**A.** water-soluble

**Q.** And the “cytotoxicity, result in words” value (wild-type DT40 cells)?
**A.** minimally cytotoxic

**Q.** With `NC(=O)c1cccc2c1O/C(=C\c1ccc(OCCCN3CCOCC3)cc1)C2=O` [Compound 67, (Z)-2-[4′-(3-Morpholin-4-ylpropoxy)benzylidene]-3-oxo-2,3-dihydrobenzofuran-7-carboxamide] as the compound, how does the times more potent (PARP-1; 67 vs ethyl analogue 65) read?
**A.** ~3 times

**Q.** Which “fold improvement in potency” value (PARP-1; 68 vs 65) does the source give for `NC(=O)c1cccc2c1O/C(=C\c1ccc(OCC(=O)N3CCOCC3)cc1)C2=O` [Compound 68, (Z)-2-[4′-(2-Morpholin-4-yl-2-oxoethoxy)benzylidene]-3-oxo-2,3-dihydrobenzofuran-7-carboxamide] here?
**A.** 9 fold

**Q.** Which “water solubility, result in words” value (Water solubility) does the source give for `CN1CCN(CCS(=O)(=O)Nc2ccc(/C=C3\Oc4c(C(N)=O)cccc4C3=O)cc2)CC1` [Compound 72, (Z)-2-{4-[2-(4-Methylpiperazin-1-yl)ethanesulfonylamino]benzylidene}-3-oxo-2,3-dihydrobenzofuran-7-carboxamide] here?
**A.** water-soluble
